# Data: publication PMC8530978 (Bioorganic chemistry, 2021)
# Tests used:
# [1] = system: purified HDAC isoforms (HDAC1, 2, 3, 8 and HDAC6); assay: Single concentration; format: biochemical; settings: 100 μM, HDAC1, 2, 3, 8 and 6
# Method in brief: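 Recombinant HDAC1, 2, 3, 6 or 8 (1 μL of enzyme stock at 3, 1, 30, 35 or 70 ng/μL respectively) in HDAC-Glo buffer, incubated 3 h at room temperature with test compound in DMSO. HDAC-Glo reagent then added; luminescence read every 3 min for 30 min. Peak signal corrected against a no-enzyme background and divided by the no-inhibitor signal to give % activity remaining.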
# HeLaM cells = assay: Flow cytometry cell cycle analysis; format: cell-based; settings: for cells in G2/M: 48 hours, subG1 excluded (DMSO 10%); for subG1 population: 72 hr post treatment (DMSO 14%)
# Method in brief: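 5 × 10^5 HeLaM cells plated, treated next day with test compound or DMSO for 24, 48 or 72 h. All cells (floating and attached) collected and fixed in 70% ethanol (final). […] 10 μg/ml, 30 min, 37 °C, then propidium iodide in PBS + 2% FBS. SubG1 gated; subG1 excluded before modeling live-cell cycle distribution.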
# HDAC2 = HDAC2 (Homo sapiens, UniProt Q92769); assay: HDAC-Glo inhibitor testing with recombinant HDAC2; format: biochemical
# Chain of HDAC2 (Q92769 whole entry): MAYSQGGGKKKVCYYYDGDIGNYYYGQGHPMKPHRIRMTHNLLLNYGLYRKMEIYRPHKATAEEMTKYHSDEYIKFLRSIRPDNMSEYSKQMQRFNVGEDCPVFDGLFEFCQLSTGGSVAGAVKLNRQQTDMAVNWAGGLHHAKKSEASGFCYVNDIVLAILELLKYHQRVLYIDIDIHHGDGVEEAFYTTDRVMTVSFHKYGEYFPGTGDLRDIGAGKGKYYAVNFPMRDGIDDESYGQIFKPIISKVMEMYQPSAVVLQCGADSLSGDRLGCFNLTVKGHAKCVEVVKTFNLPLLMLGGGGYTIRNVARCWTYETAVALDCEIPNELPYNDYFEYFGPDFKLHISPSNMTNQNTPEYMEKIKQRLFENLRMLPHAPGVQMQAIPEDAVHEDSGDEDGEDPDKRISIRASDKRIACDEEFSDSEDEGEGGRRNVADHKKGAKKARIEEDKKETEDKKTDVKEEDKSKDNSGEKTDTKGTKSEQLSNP
# HDAC1 = HDAC1 (Homo sapiens, UniProt Q13547); assay: HDAC-Glo inhibitor testing with recombinant HDAC1; format: biochemical
# Chain of HDAC1 (Q13547 whole entry): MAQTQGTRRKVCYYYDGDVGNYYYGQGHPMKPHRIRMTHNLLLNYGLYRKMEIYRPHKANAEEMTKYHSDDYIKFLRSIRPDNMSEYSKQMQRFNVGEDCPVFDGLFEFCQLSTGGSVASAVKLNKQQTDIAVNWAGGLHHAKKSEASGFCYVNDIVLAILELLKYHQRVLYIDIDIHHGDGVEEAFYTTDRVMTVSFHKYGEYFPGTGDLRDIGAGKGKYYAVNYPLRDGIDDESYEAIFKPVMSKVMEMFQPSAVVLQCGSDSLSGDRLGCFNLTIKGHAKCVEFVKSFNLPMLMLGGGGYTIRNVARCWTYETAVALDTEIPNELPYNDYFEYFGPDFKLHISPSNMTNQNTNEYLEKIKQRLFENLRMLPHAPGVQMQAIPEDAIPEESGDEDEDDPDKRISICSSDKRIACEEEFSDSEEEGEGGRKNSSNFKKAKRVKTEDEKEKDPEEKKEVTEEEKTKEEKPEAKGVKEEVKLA
# [2] = system: NCI sixty human tumor cell line panel; assay: NCI sixty human tumor cell line panel, single dose 10 μM; format: cell-based; settings: Homo sapiens; for activity at 10 µM: read-out: Mean % growth at 10 μM
# HDAC6 = target: T1, HDAC6 (Homo sapiens, UniProt Q9UBN7); assay: HDAC-Glo inhibitor testing with recombinant HDAC6; format: biochemical
# T1 sequence (Q9UBN7 1-1215): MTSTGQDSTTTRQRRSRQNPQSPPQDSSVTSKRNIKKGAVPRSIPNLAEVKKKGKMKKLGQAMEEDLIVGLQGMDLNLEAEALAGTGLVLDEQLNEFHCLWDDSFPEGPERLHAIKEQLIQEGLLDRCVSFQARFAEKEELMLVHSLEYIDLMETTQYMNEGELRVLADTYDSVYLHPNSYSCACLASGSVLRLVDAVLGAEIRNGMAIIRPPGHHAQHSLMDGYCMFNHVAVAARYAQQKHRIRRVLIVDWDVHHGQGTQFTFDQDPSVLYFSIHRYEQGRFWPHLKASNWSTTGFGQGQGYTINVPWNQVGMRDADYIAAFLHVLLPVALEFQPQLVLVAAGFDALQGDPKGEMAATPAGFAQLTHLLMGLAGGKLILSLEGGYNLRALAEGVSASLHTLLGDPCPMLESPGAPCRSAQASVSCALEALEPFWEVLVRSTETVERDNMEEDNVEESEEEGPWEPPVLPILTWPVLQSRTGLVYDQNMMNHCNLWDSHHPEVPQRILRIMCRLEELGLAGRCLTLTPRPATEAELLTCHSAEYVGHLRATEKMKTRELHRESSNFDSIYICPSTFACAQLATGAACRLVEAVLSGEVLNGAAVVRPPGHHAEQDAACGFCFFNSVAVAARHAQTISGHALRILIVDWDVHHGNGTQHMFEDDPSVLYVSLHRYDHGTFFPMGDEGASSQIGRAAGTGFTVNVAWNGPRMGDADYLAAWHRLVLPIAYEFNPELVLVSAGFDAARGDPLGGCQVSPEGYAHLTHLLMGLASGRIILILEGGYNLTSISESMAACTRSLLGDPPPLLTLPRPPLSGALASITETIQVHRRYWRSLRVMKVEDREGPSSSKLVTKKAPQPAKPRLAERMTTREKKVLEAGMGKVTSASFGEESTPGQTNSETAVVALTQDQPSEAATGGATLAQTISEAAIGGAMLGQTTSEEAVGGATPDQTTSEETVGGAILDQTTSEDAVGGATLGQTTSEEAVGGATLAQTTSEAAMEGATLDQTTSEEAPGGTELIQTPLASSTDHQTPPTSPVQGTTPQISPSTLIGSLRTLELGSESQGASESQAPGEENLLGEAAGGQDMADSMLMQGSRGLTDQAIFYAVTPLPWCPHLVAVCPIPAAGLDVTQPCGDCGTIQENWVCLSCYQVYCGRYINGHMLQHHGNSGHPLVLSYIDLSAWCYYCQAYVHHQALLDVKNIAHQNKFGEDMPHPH
# [3] = system: acetylation of SMC3 in HeLaM cells; assay: Western blot of SMC3 acetylation in HeLaM cells; format: cell-based; settings: overnight treatment
# Method in brief: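 Acetylated SMC3 detected by immunoblot with an anti-acetyl-SMC3 antibody, HRP-conjugated secondary antibody and enhanced chemiluminescence, imaged on film.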
# HCT 116 cells = assay: MTS reduction assay, antiproliferative activity on HCT 116; format: cell-based; settings: Homo sapiens, HCT-116, 96 h
# Method in brief: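 HCT116 cells grown in McCoy's 5A with 10% FBS (37 °C, 5% CO2), seeded at 3 × 10^3/well in triplicate and left to adhere overnight. Exposed to test compound at 0.01–100 μM, or DMSO, for 96 h. MTS reagent added for 2 h at 37 °C; absorbance read at 490 nm. Curves of log(concentration) vs response fitted with a variable Hill slope.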
# [4] = system: histone H3 acetylation and tubulin acetylation in HCT116 cells; assay: Western blot of histone H3 and tubulin acetylation in HCT116 cells; format: cell-based, human; settings: HCT116, 24 h, IPEs up to highest concentration 25 μM
# Method in brief: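 HCT116 cells (2 × 10^6 per T-25 flask) adhered overnight, then given test compound at 1, 10 or 25 μM, or DMSO, for 24 h. Lysed in RIPA; protein measured by BCA. Acetyl-histone H3 and acetyl-tubulin immunoblotted, detected with fluorescent secondary antibodies on an Odyssey scanner.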
# [5] = system: mitotic spindle of HeLaM cells; format: cell-based; settings: compound 10 μM + MG132 + ZM447439 (DMSO+MG132+ZM447439 3%)
# NCI 60 cancer cell lines = assay: NCI dose response assay; format: cell-based, human
# HDAC8 = target: T2, HDAC8 (Homo sapiens, UniProt Q9BY41); assay: HDAC-Glo inhibitor testing with recombinant HDAC8; format: biochemical; settings: for remaining activity at 100 µM: read-out: HDAC8 activity remaining
# T2 sequence (Q9BY41 1-377): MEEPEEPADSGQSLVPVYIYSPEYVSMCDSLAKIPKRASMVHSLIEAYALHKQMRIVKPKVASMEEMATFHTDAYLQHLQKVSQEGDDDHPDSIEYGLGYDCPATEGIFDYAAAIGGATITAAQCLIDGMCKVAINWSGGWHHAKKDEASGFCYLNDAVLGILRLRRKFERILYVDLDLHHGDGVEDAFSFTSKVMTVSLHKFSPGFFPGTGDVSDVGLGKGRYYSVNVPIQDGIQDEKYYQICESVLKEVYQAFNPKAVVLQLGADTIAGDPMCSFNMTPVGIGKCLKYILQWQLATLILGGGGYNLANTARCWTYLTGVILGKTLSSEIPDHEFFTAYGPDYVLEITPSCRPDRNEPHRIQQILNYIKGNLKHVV
# HDAC3 = HDAC3 (Homo sapiens, UniProt O15379); assay: HDAC-Glo inhibitor testing with recombinant HDAC3; format: biochemical
# Chain of HDAC3 (O15379 whole entry): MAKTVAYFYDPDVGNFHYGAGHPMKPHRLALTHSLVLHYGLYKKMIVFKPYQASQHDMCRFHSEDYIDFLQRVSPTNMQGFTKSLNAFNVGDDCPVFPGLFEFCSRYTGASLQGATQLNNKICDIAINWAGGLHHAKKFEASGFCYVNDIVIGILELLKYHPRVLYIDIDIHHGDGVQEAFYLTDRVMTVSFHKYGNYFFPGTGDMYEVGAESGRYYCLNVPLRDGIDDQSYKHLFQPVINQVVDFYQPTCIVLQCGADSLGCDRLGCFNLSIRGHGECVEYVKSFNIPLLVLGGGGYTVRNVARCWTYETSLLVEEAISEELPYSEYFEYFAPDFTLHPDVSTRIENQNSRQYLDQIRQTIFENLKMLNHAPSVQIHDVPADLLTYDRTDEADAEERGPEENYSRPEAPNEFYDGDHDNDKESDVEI
# Chain of HDAC3 (Q9Y618 395-489 partner limits assumed): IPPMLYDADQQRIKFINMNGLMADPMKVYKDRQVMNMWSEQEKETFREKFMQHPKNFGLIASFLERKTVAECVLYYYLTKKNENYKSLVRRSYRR
# [6] = target: tubulin heterodimers, purified from porcine brain (Sus scrofa, UniProt P02554); assay: Turbidity-based tubulin polymerization assay; format: biochemical; settings: 10 μM compound, 37 °C, exponential phase (DMSO 10 mOD/min)
# Chain of tubulin heterodimers, purified from porcine brain (P02554 whole entry): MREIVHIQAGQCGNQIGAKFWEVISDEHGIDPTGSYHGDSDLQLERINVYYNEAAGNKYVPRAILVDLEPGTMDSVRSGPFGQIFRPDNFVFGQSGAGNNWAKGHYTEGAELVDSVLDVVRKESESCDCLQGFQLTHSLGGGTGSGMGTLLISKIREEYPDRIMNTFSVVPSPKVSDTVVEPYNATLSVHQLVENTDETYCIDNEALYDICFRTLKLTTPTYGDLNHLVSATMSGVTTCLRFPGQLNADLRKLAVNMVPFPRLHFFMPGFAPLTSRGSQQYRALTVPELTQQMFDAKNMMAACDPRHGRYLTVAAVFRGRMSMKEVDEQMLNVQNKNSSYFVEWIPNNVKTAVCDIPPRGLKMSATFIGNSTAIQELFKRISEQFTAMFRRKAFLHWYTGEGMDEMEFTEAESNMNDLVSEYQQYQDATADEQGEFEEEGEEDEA
# Chain of tubulin heterodimers, purified from porcine brain (P02550 whole entry partner): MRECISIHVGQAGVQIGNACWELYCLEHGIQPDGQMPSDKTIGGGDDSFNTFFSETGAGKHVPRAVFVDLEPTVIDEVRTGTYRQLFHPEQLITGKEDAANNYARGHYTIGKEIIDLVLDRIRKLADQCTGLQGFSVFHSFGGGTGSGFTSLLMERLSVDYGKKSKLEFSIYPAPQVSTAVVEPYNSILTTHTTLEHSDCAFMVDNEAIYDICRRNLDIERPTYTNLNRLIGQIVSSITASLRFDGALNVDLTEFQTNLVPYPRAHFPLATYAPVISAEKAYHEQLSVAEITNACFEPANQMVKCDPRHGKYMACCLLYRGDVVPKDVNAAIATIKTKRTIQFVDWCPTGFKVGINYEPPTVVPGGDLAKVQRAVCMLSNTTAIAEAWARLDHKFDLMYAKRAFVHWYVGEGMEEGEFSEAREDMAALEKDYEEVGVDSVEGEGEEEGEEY
Compound,IC50 (HDAC2),IC50 (HDAC1),activity at 10 µM [2],IC50 (HDAC6),GI50 (HCT 116 cells),global histone H3 acetylation and tubulin acetylation [4],IC50 (HDAC8),IC50 (HDAC3),also measured
"O=C(Cc1ccc(/C=C/C(=O)c2ncc[nH]2)cc1)Nc1ccc(Cl)cc1 [IPE-8, (E)-2-(-4(3-(1H-imidazol-2-yl)-3-oxoprop-1-en-1-yl)phenyl)-N-(4-chlorophenyl)acetamide]",> 100 µM,> 100 µM,21.1%,> 100 µM,5.14 µM,,,,"activity remaining, each HDAC isoform [1]: 20–80%; cells in G2/M (HeLaM cells): 33%; subG1 population (HeLaM cells): 59%; SMC3 acetylation [3]: no effect on SMC3 acetylation"
"O=C(CCCCCCC(=O)Nc1ccccc1)NO [SAHA, reference compound]",,,,,,dramatically increased,,,cells in G2/M (HeLaM cells): 8.2%; subG1 population (HeLaM cells): 37%; spindle collapse [5]: did not produce the same aberrant spindle
"Cn1ccnc1C(=O)/C=C/c1ccc(CC(=O)Nc2ccccc2)cc1 [IPE-16, (E)-2-(4-(3-(1-Methyl-1H-imidazol-2-yl)-3-oxoprop-1-en-1-yl)phenyl)-N-phenylacetamide]",,,15.9%,,5.91 µM,no increase in global histone acetylation or tubulin acetylation,,,spindle collapse [5]: phenotype was reproduced
"Cn1ccnc1C(=O)/C=C/c1ccc(CC(=O)Nc2ccc(F)cc2)cc1 [IPE-19, (E)-N-(4-Fluorophenyl)-2-(4-(3-(1-methyl-1H-imidazol-2-yl)-3-oxoprop-1-en-1-yl)phenyl)acetamide]",,,33.1%,,6.56 µM,no increase in global histone acetylation or tubulin acetylation,,,
"Cn1ccnc1C(=O)/C=C/c1ccc(CC(=O)Nc2ccc(S(F)(F)(F)(F)F)cc2)cc1 [IPE-22, (E)-2-(4-(3-(1-Methyl-1H-imidazol-2-yl)-3-oxoprop-1-en-1-yl)phenyl)-N-(4-(pentafluoro-λ^6-sulfanyl)phenyl)acetamide]",> 200 µM,> 200 µM,-18.8%,> 200 µM,,,3 ± 0.2 µM,> 200 µM,"GI50, all leukemia cell lines (NCI 60 cancer cell lines): upper nanomolar; fold selectivity for HDAC8 compared to the other isoforms (HDAC8; from IC50 values, other isoforms >200 μM): ≥ 67 fold; remaining activity at 100 µM (HDAC8): 20 to 60%; spindle collapse [5]: phenotype was reproduced; inhibition at 10 µM ([2]; read-out: growth inhibition at 10 μM): 100%"
"Cn1ccnc1C(=O)/C=C/c1ccc(CC(=O)Nc2ccc(Br)cc2)cc1 [IPE-18, (E)-N-(4-Bromophenyl)-2-(4-(3-(1-methyl-1H-imidazol-2-yl)-3-oxoprop-1-en-1-yl)phenyl)acetamide]",> 100 µM,> 100 µM,19.9%,> 100 µM,,,> 100 µM,> 100 µM,
"Cn1ccnc1C(=O)/C=C/c1ccc(CC(=O)Nc2cc(C(F)(F)F)cc(C(F)(F)F)c2)cc1 [IPE-26, (E)-N-(3,5-bis(trifluoromethyl)phenyl)-2-(4-(3-(1-methyl-1H-imidazol-2-yl)-3-oxoprop-1-en-1-yl)phenyl)acetamide]",> 100 µM,> 200 µM,69%,> 100 µM,,,15 ± 1 µM,> 200 µM,remaining activity at 100 µM (HDAC8): 20 to 60%
"Nc1ccccc1NC(=O)c1ccc(CNC(=O)OCc2cccnc2)cc1 [MS275, reference compound]",,,,,,dramatically increased,,,
"Cn1ccnc1C(=O)/C=C/c1ccc(CC(=O)Nc2c(F)c(F)c(F)c(F)c2F)cc1 [IPE-25, (E)-2-(4-(3-(1-methyl-1H-imidazol-2-yl)-3-oxoprop-1-en-1-yl)phenyl)-N-(perfluorophenyl)acetamide]",8.9 ± 0.6 µM,12 ± 1 µM,61.4%,8.6 ± 4.9 µM,,,9 ± 0.5 µM,16 ± 1 µM,
"CC(=O)O[C@H]1C(=O)[C@@]2(C)[C@H]([C@H](OC(=O)c3ccccc3)[C@]3(O)C[C@H](OC(=O)[C@H](O)[C@@H](NC(=O)c4ccccc4)c4ccccc4)C(C)=C1C3(C)C)[C@]1(OC(C)=O)CO[C@@H]1C[C@@H]2O [Taxol, reference compound]",,,,,,,,,Vmax of tubulin polymerization [6]: higher Vmax than DMSO
"O=C(Cc1ccc(/C=C/C(=O)c2ncc[nH]2)cc1)Nc1ccc(Br)cc1 [IPE-9, (E)-2-(-4(3-(1H-imidazol-2-yl)-3-oxoprop-1-en-1-yl)phenyl)-N-(4-bromophenyl)acetamide]",,,17.9%,,,,,,"GI50, all but two of the cell lines each in the leukemia and colon cancer panels (NCI 60 cancer cell lines): sub-micromolar"
"Cn1ccnc1C(=O)/C=C/c1ccc(CC(=O)Nc2cc(F)c(F)c(F)c2)cc1 [IPE-24, (E)-2-(4-(3-(1-methyl-1H-imidazol-2-yl)-3-oxoprop-1-en-1-yl)phenyl)-N-(3,4,5-trifluorophenyl)acetamide]",> 200 µM,> 200 µM,22.7%,> 200 µM,,,13 ± 1 µM,> 200 µM,"GI50, all leukemia cell lines (NCI 60 cancer cell lines): upper nanomolar; remaining activity at 100 µM (HDAC8): 20 to 60%"
"Cc1ccc(NC(=O)Cc2ccc(/C=C/C(=O)c3ncc[nH]3)cc2)cc1 [IPE-3, (E)-2-(4-(3-(1H-Imidazol-2-yl)-3-oxoprop-1-en-1-yl)phenyl)-N-(p-tolyl)acetamide]",,,41.3%,,6.85 µM,,,,
